Hits are enriched below; roughly 3.5% of the tested compounds scored in any of these assays.
ABCG2 block: human ABCG2 inhibition, ABCB1 as counter-screen | Q9UNQ0 | IgMXP3 cells, JC-1 efflux, flow cytometry | inhibition, % at 6.6 µM | actives 0.1% (n = 190,000) | AID 1325;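 active = inhibition above 80%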;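 note: 0% = DMSO and 100% = nicardipine control wells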
Target sequence (Q9UNQ0 whole entry, looked up): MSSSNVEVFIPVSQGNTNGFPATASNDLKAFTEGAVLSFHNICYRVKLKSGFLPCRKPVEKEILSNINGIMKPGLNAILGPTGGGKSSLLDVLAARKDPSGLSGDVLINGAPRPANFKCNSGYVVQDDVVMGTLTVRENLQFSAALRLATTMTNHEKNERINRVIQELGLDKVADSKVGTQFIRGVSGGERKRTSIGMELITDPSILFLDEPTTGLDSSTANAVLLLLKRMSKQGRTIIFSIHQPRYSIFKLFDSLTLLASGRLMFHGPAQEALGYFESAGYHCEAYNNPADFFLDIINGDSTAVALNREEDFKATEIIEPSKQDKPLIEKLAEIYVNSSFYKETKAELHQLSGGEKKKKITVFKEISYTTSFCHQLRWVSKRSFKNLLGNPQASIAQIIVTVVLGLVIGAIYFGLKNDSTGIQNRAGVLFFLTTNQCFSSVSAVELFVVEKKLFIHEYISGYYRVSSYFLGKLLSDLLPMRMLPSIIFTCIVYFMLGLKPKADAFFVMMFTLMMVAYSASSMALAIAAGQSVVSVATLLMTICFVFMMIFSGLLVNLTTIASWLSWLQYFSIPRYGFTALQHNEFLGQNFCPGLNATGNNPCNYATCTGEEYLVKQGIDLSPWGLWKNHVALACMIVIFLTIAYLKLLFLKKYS
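material = IgMXP3 (ABCG2) plus far-red-tagged CCRF-Adr (ABCB1) cells | amount = 3 million cells/mL, equal mix of both lines | also added = JC-1 transporter substrate | dosing = one concentration, 6.6 µM final | schedule = 10 min at 25 °C | measured by = flow cytometric JC-1 green MFI at 530 nm | read-out basis = percent efflux inhibition, scaled nicardipine 100% to DMSO 0%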
MEKK2wt PB1 HTS: raises or lowers MEK5 binding to wildtype human MEKK2 PB1 domain; bead flow cytometry, Alexa488-MEK5 binding to MEKK2 WT; actives lie on both sides; binding response (% of control), % at 10 µM; actives 1.1% (n = 290,000); AID 1531; in the data active = binding response below about 67% or above about 130%
MEKK2 mut-MEK5: signal of MEK5 binding to mutant human MEKK2 PB1 domain; bead flow cytometry, Alexa488-MEK5 binding to MEKK2 mutant; percent response, % at 10 µM; actives 0.35% (n = 290,000); AID 1530; in the data active = percent response above about 24%, passing the limit was not always enough
MEKK3 PB1 HTS: modulators (inhibitors or enhancers) of MEK5 binding to human MEKK3 PB1 domain; Q99759; AID 1529; actives 1.4% (n = 290,000); binding response (% of control), % at 10 µM; bead-based flow cytometry, Alexa488-MEK5 binding to MEKK3; actives lie on both sides; 0 = blocked by unlabeled MEK5, 100 = vehicle;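 active = binding response more than 3 SD above or below the average of its plate-row segment, actives on both sides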;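 note: Alexa488 bead fluorescence after subtracting the streptavidin-only scavenger bead signal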
WT yeast gro inh: growth inhibition of WT yeast, mitochondrial fusion screen; actives 2.1% (n = 190,000); mitochondrial fusion phenotypic screen, WT strain; AID 1362; inhibition, % at 10 µM; in the data active = inhibition above about 58%; tested in S. cerevisiae
ABCB1 inh: human ABCB1 inhibition, ABCG2 as counter-screen. P08183. CCRF-Adr cells, JC-1 efflux, flow cytometry. inhibition, % at 6.6 µM. actives 0.067% (n = 190,000). AID 1326; in the data active = inhibition above about 40%;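 note: 0% = vehicle and 100% = reference inhibitor; higher value means more JC-1 retained so stronger ABCB1 efflux block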
Starred values were filed as active, the others as inactive; nt = no result shown; [ ] = another dose, or the depositor's remark.

SMILES	ABCG2 block	MEKK2wt PB1 HTS	MEKK2 mut-MEK5	MEKK3 PB1 HTS	WT yeast gro inh	ABCB1 inh
CCOC(=O)c1c(NS(=O)(=O)c2ccc(Br)cc2)sc2c1CCC2	-1.6	93.0	4.0	91.0	65.1*	-0.3
CCc1ccc(-c2cn(C3CCCCC3)c(=S)[nH]2)cc1	5.1	103.0	1.0	103.0	68.2*	-0.3
CCCCOc1c(Br)cc(/C=N/O)cc1OCC	0.3	102.0	-3.0	105.0	69.0*	0.1
N#C/C(=C\c1ccc(Sc2nc3ccccc3[nH]2)o1)c1ccccc1	1.6	101.0	7.0	107.0	36.8	0.7
Cc1ccc(-c2nnc(N3CCC(C)CC3)c3ccccc23)cc1C	2.2	82.0	-5.0	98.0	82.2*	0.2
N=c1c2c(-c3ccccc3)c(-c3ccccc3)n(Cc3ccco3)c2ncn1CCCn1ccnc1	0.2	111.0	2.0	103.0	-7.8	0.0
O=C(c1ccccc1F)N1CCN(S(=O)(=O)c2ccc3c(c2)OCCO3)CC1	3.6	103.0	2.0	103.0	-1.1	0.3
N/C(=N\OC(=O)c1cccc2ccccc12)c1ccc(Br)cc1	2.6	95.0	1.0	106.0	76.9*	3.3
CCOCCCNC(=O)CNC(=S)N(Cc1ccc(C)cc1)Cc1ccco1	2.1	94.0	-4.0	96.0	5.2	0.4
Cn1cc(Br)c(C(=O)n2cc(Br)cn2)n1	-1.0	77.0	-15.0	85.0	0.6	-0.1
O=C(Nc1c2c(nn1-c1ccc(F)cc1)CS(=O)(=O)C2)c1ccc(S(=O)(=O)N2CCOCC2)cc1	0.8	99.0	-3.0	99.0	19.0	0.0
COC(=O)c1cn(C(=O)OC)c2ccccc12	6.2	112.0	6.0	104.0	66.3*	0.7
O=C(C[n+]1cccc(CO)c1)Nc1nc2ccccc2s1	0.5	92.0	-7.0	94.0	0.4	0.0
Cc1cccc(NC(=S)N/N=C(\c2ccccc2)C(C)C)c1	0.1	101.0	-2.0	95.0	73.3*	-0.1
CCN(Cc1cc2ccc(C)cc2[nH]c1=O)C(=O)c1ccncc1	1.2	99.0	1.0	99.0	60.2*	0.4
O=C(c1csc(Nc2ccccc2Cl)n1)N1CCCC1	10.8	nt	nt	nt	69.2*	0.5
Cc1ccsc1/C=N/Nc1nc(=O)[nH]nc1C	3.2	117.0	5.0	109.0	69.6*	0.0
Cn1c(N)c(C(=O)CSc2nnc(-c3ccccc3F)n2C2CC2)c(=O)n(C)c1=O	5.5	96.0	0.0	99.0	-11.1	0.2
CCOC(=O)c1cc(S(=O)(=O)NC2CCC(C)CC2)cn1C (configuration not stated)	nt	109.0	4.0	103.0	nt	nt
CC(C)c1ccc2c(c1)CCC1C(C)(CN)CCCC21C (configuration not stated)	nt	155.0*	25.0*	36.0*[inhibitor]	nt	nt
Nc1nc(-c2ccccc2)nn1S(=O)(=O)c1ccccc1	13.3	99.0	1.0	100.0	0.0	1.2
C=CCn1c(SCC(=O)Nc2sc(C)c(C)c2C(=O)OCC)nnc1-c1sc(N)nc1C	2.7	99.0	14.0	100.0	4.0	-1.2
O=C(COc1ccc(Cl)cc1Cl)NCCC1=CCCCC1	19.9	105.0	6.0	107.0	65.8*	4.4
O=C(Nc1ccc(-c2nc3ccccc3[nH]2)cc1)C1CCCO1 (configuration not stated)	9.2	102.0	7.0	103.0	68.8*	2.0
CCCCNCC1C(Oc2ccc(Cl)cc2)C(=O)N1c1ccccc1C (configuration not stated)	5.0	125.0	1.0	123.0	23.5	4.4
SMILES	ABCG2 block	MEKK2wt PB1 HTS	MEKK2 mut-MEK5	MEKK3 PB1 HTS	WT yeast gro inh	ABCB1 inh
CCOC(=O)c1ccc(NC(=S)NC(=O)C2CCCC2)cc1	nt	99.0	-3.0	100.0	nt	nt
CC1=CC(C)(C)n2c(O)c(N=NC(N)=S)c3cccc1c32	5.1	108.0	0.0	146.0*	-1.9	0.9
CCOC(=O)c1sc(/N=C/c2c(C)[nH]n(-c3ccccc3)c2=O)c(C#N)c1C	2.1	nt	nt	nt	77.3*	1.7
CC(C)(C)Nc1nc(SCc2ccccc2)nc(N2CCOCC2)n1	13.1	110.0	1.0	103.0	65.9*	1.1
COc1cc2c3nnc(-c4ccc(F)cc4)c-3cn(Cc3ccccc3F)c2cc1OC	-0.5	100.0	-2.0	92.0	-54.4	-0.2
CCOC(=O)c1cc(NC(=O)Nc2ccc(Br)cc2)c(C)nc1C	-0.7	108.0	-1.0	110.0	8.2	-0.6
O=S(=O)(NCc1ccco1)c1ccc(Cl)cc1Cl	nt	99.0	-1.0	102.0	nt	nt
CCc1ccc(NC(=S)N(Cc2ccccc2)Cc2ccccn2)cc1	29.4	85.0	-13.0	91.0	68.2*	1.1
Clc1ccc(C2=NNC(=NCc3ccc4c(c3)OCO4)SC2)cc1	3.2	107.0	38.0	106.0	61.1*	0.4
O=C(/C=C/c1cccc(Cl)c1)Nc1ncccn1	36.6	114.0	22.0	107.0	-6.6	0.7
Cc1ccc(C)c(-n2[nH]c3c4c(ccc3c2=O)C(=O)c2ccccc2C4=O)c1	11.3	96.0	-1.0	110.0	67.1*	2.0
O=C(NC(Cc1ccccc1)C(=O)NCCc1ccccn1)c1ccccc1 (configuration not stated)	nt	98.0	3.0	99.0	nt	nt
O=C(Nc1ccc(Nc2ccncc2)cc1)c1ccc(Nc2ccnc3ccc([N+](=O)[O-])cc23)cc1[N+](=O)[O-]	nt	28.0*[inhibitor]	-49.0	13.0*[inhibitor]	nt	nt
Cc1ccc(C(c2nnnn2Cc2ccccc2)N2CCN(Cc3ccccc3)CC2)cc1 (configuration not stated)	3.3	96.0	4.0	97.0	13.4	4.1
CCc1ccccc1N(C1=NCCCS1)S(=O)(=O)c1ccc(C(C)(C)C)cc1	-2.1	95.0	-3.0	96.0	66.0*	-0.3
Cc1nc(NC(=O)c2ccco2)sc1-c1csc(Nc2ccc(Cl)cc2Cl)n1	-1.4	112.0	4.0	112.0	70.9*	-0.4
CCOCCCNC(=O)NC12CC3CC(CC(C3)C1)C2	4.3	88.0	-10.0	90.0	58.1*	0.9
COc1ccc(/C=C/C(=O)c2ccc(O)cc2)cc1	4.6	95.0	2.0	101.0	4.6	-0.6
Cc1ccc(S(=O)(=O)N2CCCC(C(=O)NCCc3ccc(S(N)(=O)=O)cc3)C2)cc1 (configuration not stated)	nt	96.0	0.0	99.0	nt	nt
COc1ccc(S(=O)(=O)N2CCN(C(c3ccccc3)c3ccccc3)CC2)cc1NC(C)=O	nt	101.0	-2.0	100.0	nt	nt
COc1ccc(CN2CCN(CCSc3ccc(C)cc3)CC2)c(OC)c1OC	nt	111.0	4.0	105.0	nt	nt
COc1ccc(N2CCN(c3ccc(S(=O)(=O)N(C(C)C)C(C)C)cn3)CC2)cc1	nt	100.0	-2.0	101.0	nt	nt

Screens deposited in PubChem by several laboratories.
